{
  "source": "paper PMC8634121",
  "about": "(Brain, 2021)",
  "key": {"mouse DRG neurons": {"test_system": "mouse DRG neurons", "assay": "Axon degeneration assay after axotomy in mouse DRG cultures", "type": "cell-based", "settings": "3 h pulse at 10 µM, compound removed, axotomy immediately; examined 16-72 h", "outline": "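Embryonic day 13.5 C57BL/6J mouse DRGs were trypsin/EDTA-dissociated (37°C, 15 min) and spot-plated at 5000 cells/well on poly-D-lysine/laminin in Neurobasal/B27 with NGF, uridine and fluorodeoxyuridine. At DIV 6–7, cultures got a 3 h pulse of test compound at 10 µM (from 10 mM DMSO stock; […] DMSO final). Compound was rinsed out, […]. Axons were manually cut with a micro-blade, then PFA-fixed and immunostained.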"}, "[1]": {"molecular_target": "T1, SAM-TIR protein (human SARM1) (Homo sapiens, UniProt Q6SZW1)", "T1 sequence (Q6SZW1 408-700)": "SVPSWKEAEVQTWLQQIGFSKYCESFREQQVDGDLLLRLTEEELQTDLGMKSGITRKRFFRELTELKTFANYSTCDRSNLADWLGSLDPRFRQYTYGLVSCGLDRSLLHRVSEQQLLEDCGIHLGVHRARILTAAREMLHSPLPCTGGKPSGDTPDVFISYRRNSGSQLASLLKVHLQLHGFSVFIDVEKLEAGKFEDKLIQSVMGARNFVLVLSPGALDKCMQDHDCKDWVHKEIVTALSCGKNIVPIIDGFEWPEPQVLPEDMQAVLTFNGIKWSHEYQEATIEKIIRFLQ", "assay": "Washout assay with plate-bound SAM-TIR", "type": "biochemical", "settings": "2 h treatment, plates rinsed, assayed 60 min after removal of compound", "outline": "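SAM-TIR lysate (30 µg/ml total protein) was captured via its Strep-tag on Strep-Tactin XT plates, and unbound material was rinsed off. Bound enzyme was exposed to test compound for 2 h, rinsed, then held in assay solution without NAD+ for 0, 10 or 60 min. Wells were rinsed again, and activity was started by adding NAD+. A reversible reference inhibitor was run alongside.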"}},
  "data": [
    {"smiles": "Ic1cccc2cnccc12", "note": "[DSRM-3716]", "values": [
      {"measurement": "axonal protection after compound removal", "setting": "mouse DRG neurons", "value": "completely lost"},
      {"measurement": "SARM1 inhibition after compound removal", "setting": "[1]", "value": "Substantial loss of inhibition"}
    ]}
  ]
}
